Compound activity (PubChem BioAssay)
A selection: hits, their analogues and other compounds. The true share with any hit is near 1.4%.
NR2E3 ag-1 – agonists of human NR2E3 nuclear receptor. Q9Y5X4. CHO-S Gal4-NCOR/VP16-NR2E3 two-hybrid, luciferase. inhibition of corepressor binding, % at 3.98 µM. hit rate 0.35% among 360,000. AID 602229;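 active = inhibition above the mean of all tested compounds plus 3 SD, cut at about 70% in these data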;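 note: higher means lower luciferase signal from less NR2E3 corepressor binding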
Target sequence (Q9Y5X4 whole entry, looked up, the tested form may be a part): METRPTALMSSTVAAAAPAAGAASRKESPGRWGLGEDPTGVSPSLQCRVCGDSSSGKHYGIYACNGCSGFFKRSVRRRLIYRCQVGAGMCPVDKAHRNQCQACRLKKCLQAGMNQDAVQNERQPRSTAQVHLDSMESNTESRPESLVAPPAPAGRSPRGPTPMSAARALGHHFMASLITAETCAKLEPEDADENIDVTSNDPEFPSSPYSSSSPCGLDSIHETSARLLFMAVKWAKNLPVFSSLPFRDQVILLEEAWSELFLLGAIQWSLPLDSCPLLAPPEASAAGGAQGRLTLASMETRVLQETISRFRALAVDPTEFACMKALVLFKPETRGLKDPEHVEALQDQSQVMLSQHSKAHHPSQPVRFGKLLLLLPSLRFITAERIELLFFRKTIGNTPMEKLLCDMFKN
PG9 binder – binds the HIV-1 gp120 antibody PG9 | TR-FRET gp120-PG9 antibody binding | inhibition, % at 6.7 µM | hit rate 0.43% among 360,000 | AID 624416; in the data active = inhibition above about 8.5%
Rev-erbA mod – modulators of human Rev-erb alpha DNA binding | P20393 | Rev-erbα–FITC-DNA binding, fluorescence polarization, 90 min | activity, % at 10 µM | hit rate 0.79% among 370,000 | AID 1259318;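 active = activity above about 14%, limit read from the data; passing the limit was not always enough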
NR2E3 ag-2 – agonists of human nuclear receptor NR2E3. AID 2300. inhibition of corepressor binding, % at 4.78 µM. hit rate 0.12% among 320,000. GST-NR2E3/biotin-RetCOR TR-FRET, 1536-well;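 active = percent inhibition above the cutoff of mean plus 3 SD of all tested compounds, set per screening campaign, cut at about 20% in these data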
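system = GST-tagged NR2E3 plus biotinylated RetCOR corepressor | input = 1.35 nM GST-NR2E3 | also added = 7 nM biotin-RetCOR | schedule = 5 h incubation at 4 °C | measured by = TR-FRET with europium anti-GST and streptavidin-D2, 340 nm excitation | read-out = percent loss of FRET ratio relative to control wells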
PG9 bind confirm – confirmation of small molecules binding HIV-1 gp120 antibody PG9; hit rate 90% among 1,500; inhibition, % at 6.7 µM; shares compounds with PG9 binder; AID 651571; TR-FRET PG9 antibody binding, biochemical; in the data active = inhibition above about 9%
PGV04 Ab binding – counter-screen for PG9 binders: binding control antibody PGV04; shares compounds with PG9 binder; TR-FRET PGV04 antibody-gp120 binding, biochemical; inhibition, % at 6.7 µM; AID 651604; hit rate 95% among 1,500; in the data active = inhibition above about 9.5%
PG9 binder DR – small molecules binding HIV-1 gp120 antibody PG9; shares compounds with PG9 binder; TR-FRET PG9 antibody-gp120 binding inhibition; IC50, µM; 95 tested, under 10 active; AID 651848; in the data active = IC50 below about 10 µM
PGV04 binding DR – PGV04 binding, dose response counter-screen | shares compounds with PG9 binder | hit rate 20% among 95 | AID 651937 | TR-FRET binding to control antibody PGV04 | IC50, µM
PG126 DR counter – binds control antibody PG126 in PG9 counter-screen | shares compounds with PG9 binder | TR-FRET binding to antibody PG126, counterscreen | IC50, µM | hit rate 20% among 95 | AID 651939
Each line names hits and unclear results; the compound was inactive in the other large screens (follow-up assays come after a bar, where shown). Cut-off read from the data, not from the text of the source, unless noted: active = IC50 below about 9 µM; inactive = the rest.

COC(=O)[C@]12CCCCC=C1N(Cc1ccc(OC)cc1)C(=O)[C@@H]2CC(=O)N1CCN(C(=O)C2CC2)CC1	none (no result: NR2E3 ag-1, PG9 binder, NR2E3 ag-2)
Cc1cc(C)cc(OCC(=O)OC/C(O)=C(\C#N)c2nc3ccccc3[nH]2)c1	none
COC(=O)/C=c1/sc2nc3ccccc3n2c1=O	none
CCCOc1ccc(C(CC(=O)O)NC(=O)c2sc3ccccc3c2Cl)cc1 (stereo unspecified)	PG9 binder 11 | PG9 bind confirm 15 | PGV04 Ab binding 21
Cc1cc(Br)cn2cc(C(=O)O)nc12	PG9 binder 16 | PG9 bind confirm 21 | PGV04 Ab binding 26
CC1CCCC(NC(=O)COC(=O)c2ccc3ccccc3n2)C1C (stereo unspecified)	PG9 binder 15 | PG9 bind confirm 24 | PGV04 Ab binding 32
Cc1c(C(C)c2ccccc2O)c2ccccc2n1C (stereo unspecified)	none (no result: NR2E3 ag-1, PG9 binder, NR2E3 ag-2)
Cc1sc2ncnc(N3CCC(C(=O)Nc4ccc(Br)cc4Br)CC3)c2c1C	PG9 binder 23 | PG9 bind confirm 44 | PGV04 Ab binding 70
CC(=O)O[C@H]1[C@H](OC(C)=O)C[C@]2(OC(C)=O)C[C@H]1OC2=O	none (no result: NR2E3 ag-1, PG9 binder, NR2E3 ag-2)
O=C(COC(=O)c1cc(Cl)ccc1O)c1ccc2c(c1)OCO2	PG9 binder 11 | PG9 bind confirm 10 | PGV04 Ab binding 15
CSc1ccc(S(=O)(=O)Nc2ccccc2C(=O)N2CCOCC2)cc1	PG9 binder 8.8 | PG9 bind confirm 22 | PGV04 Ab binding 22 | PG9 binder DR inactive | PGV04 binding DR inactive | PG126 DR counter inactive
Cc1cc(C=O)c(C)n1-c1ccc(Oc2ccc([N+](=O)[O-])cn2)cc1	PG9 binder 8.6 | PG9 bind confirm 10 | PGV04 Ab binding 15
CCOc1ccc(/C(O)=C2/C(=O)C(=O)N(c3ccccn3)C2c2ccc(C)cc2)c(C)c1 (stereo unspecified)	PG9 binder 20 | PG9 bind confirm 20 | PGV04 Ab binding 28
CC1(C)Cc2c(C#N)c(SCC(=O)c3ccccc3)nc(N3CCOCC3)c2CO1	PG9 binder 42 | PG9 bind confirm 9.3 | PGV04 Ab binding 86
Cc1ccc(Sc2c(O)c3ccccc3n(C)c2=O)cc1	PG9 binder 14 (no result: NR2E3 ag-2) | PG9 bind confirm 17 | PGV04 Ab binding 24
Cn1c2ccccc2c(=O)c2ccc(C#Cc3ccccn3)cc21	PG9 binder 50 (no result: NR2E3 ag-1) | PG9 bind confirm 57 | PGV04 Ab binding 79
CCCN1C(=O)S/C(=C\c2ccc(N3CCOCC3)o2)C1=O	none
N#CC(C#N)=C1C=C2C=C(N3CCCCC3)CCC2CC1 (stereo unspecified)	none (no result: NR2E3 ag-1, PG9 binder, Rev-erbA mod)
COc1ccc(OC)c(C(C(=O)NC2CCCCC2)N(C(=O)c2snc(C(N)=O)c2N)c2ccccc2OC)c1 (stereo unspecified)	PG9 binder 36 | PG9 bind confirm 36 | PGV04 Ab binding 60
CCn1c(CNC(=O)c2ccccc2F)cc2ccccc21	none
CC(C)C[C@H]1COc2cc(Br)ccc2S(=O)(=O)N1Cc1cn(CCC2OCCO2)nn1	none (no result: NR2E3 ag-1, PG9 binder, NR2E3 ag-2)
O=C(CSc1nc(-c2ccccc2)nc2ccccc12)Nc1cccc(C(=O)O)c1	PG9 binder 16 | PG9 bind confirm 15 | PGV04 Ab binding 22
CSc1nc2ccc3nc(NC(=O)c4ccc(C)cc4)sc3c2s1	none
CCOC(=O)[C@H](CCc1ccccc1)N[C@H]1CCCN2CCC[C@@H](C(=O)O)N2C1=O	none (no result: NR2E3 ag-1, PG9 binder, NR2E3 ag-2)
CCN1C(=O)CS/C1=N\S(=O)(=O)c1ccc(Cl)cc1	none
Cc1ccc(NC(=O)CSc2nc3c(cc2C#N)C(=O)CCC3)cc1S(=O)(=O)N(C)C	PG9 binder 13 | PG9 bind confirm 12 | PGV04 Ab binding 14
COC(=O)Cc1c(C)c2c(O)cc(C)cc2oc1=O	PG9 binder 10 | PG9 bind confirm 18 | PGV04 Ab binding 18 | PG9 binder DR inactive | PGV04 binding DR inactive | PG126 DR counter inactive
